From ChEMBL document CHEMBL4819122, “Novel 4-(piperazin-1-yl)quinolin-2(1H)-one bearing thiazoles with antiproliferative activity through VEGFR-2-TK inhibition” (Bioorg Med Chem, 2021)

Legend:
RPMI-8226 = assay: Cytotoxicity against human RPMI-8226 assessed as growth inhibition at 10 uM by NCI protocol relative to control; assay type: functional; details: read-out: GI
Outline: (§1)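 Run by NCI as a single-dose screen at 10 μM across the sixty-cell-line panel, which covers nine human tumour tissue types. The read-out is percent growth inhibition of treated cells relative to untreated cells.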

NCI-H460 = assay: Cytotoxicity against human NCI-H460 assessed as growth inhibition at 10 uM by NCI protocol relative to control; assay type: functional; details: read-out: GI; outline: as §1
NCI-H522 = assay: Cytotoxicity against human NCI-H522 assessed as growth inhibition at 10 uM by NCI protocol relative to control; assay type: functional; details: read-out: GI; outline: as §1
HCC 2998 = assay: Cytotoxicity against human HCC-2998 assessed as growth inhibition at 10 uM by NCI protocol relative to control; assay type: functional; details: read-out: GI; outline: as §1
HCT-15 = assay: Cytotoxicity against human HCT-15 assessed as growth inhibition at 10 uM by NCI protocol relative to control; assay type: functional; details: read-out: GI; outline: as §1
SF-539 = assay: Cytotoxicity against human […] assessed as growth inhibition at 10 uM by NCI protocol relative to control; assay type: functional; details: read-out: GI; outline: as §1
LOX IMVI = assay: Cytotoxicity against human LOX IMVI assessed as growth inhibition at 10 uM by NCI protocol relative to control; assay type: functional; details: read-out: GI; outline: as §1
M14 = assay: Cytotoxicity against human M14 assessed as growth inhibition at 10 uM by NCI protocol relative to control; assay type: functional; details: read-out: GI; outline: as §1
UACC-257 = assay: Cytotoxicity against human UACC-257 assessed as growth inhibition at 10 uM by NCI protocol relative to control; assay type: functional; details: read-out: GI
Outline: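 Run by the NCI under its standard protocol: one dose of 10 μM against a sixty-line panel from nine human tumour tissues. Result given as percent growth inhibition of treated cells relative to untreated cells.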

NCI/ADR-RES = assay: Cytotoxicity against human NCl/ADR-RES assessed as growth inhibition at 10 uM by NCI protocol relative to control; assay type: functional; details: read-out: GI; outline: as §1
SK-OV-3 = assay: Cytotoxicity against human SK-OV-3 assessed as growth inhibition at 10 uM by NCI protocol relative to control; assay type: functional; details: read-out: GI; outline: as §1
A498 = assay: Cytotoxicity against human A498 assessed as growth inhibition at 10 uM by NCI protocol relative to control; assay type: functional; details: read-out: GI; outline: as §1
CAKI-1 = assay: Cytotoxicity against human Caki1 assessed as growth inhibition at 10 uM by NCI protocol relative to control; assay type: functional; details: read-out: GI; outline: as §1
BT-549 = assay: Cytotoxicity against human BT-549 assessed as growth inhibition at 10 uM by NCI protocol relative to control; assay type: functional; details: read-out: GI; outline: as §1
T47D [1] = assay: Cytotoxicity against human T47D cells assessed as reduction in cell viability after 3 hrs by MTT assay
HOP-62 = assay: Cytotoxicity against human HOP-62 assessed as growth inhibition at 10 uM by NCI protocol relative to control; assay type: functional; details: read-out: GI; outline: as §1
MCF10 = assay: Cytotoxicity against human MCF10 cells assessed as reduction in cell viability after 3 hrs by MTT assay; details: MCF10, 3 h
T47D [2] = assay: Induction of cell cycle arrest in human T47D cells assessed as increase in accumulation at G0/G1 phase after 24 hrs by propidium iodide/Annexin V staining based FACScan flow cytometry(reference value: 52.59%); assay type: functional
T47D [3] = assay: Induction of cell cycle arrest in human T47D cells assessed as increase in accumulation at S phase after 24 hrs by propidium iodide/Annexin V staining based FACScan flow cytometry(reference value: 34.62%); assay type: functional
T47D [4] = assay: Induction of cell cycle arrest in human T47D cells assessed as increase in accumulation at G2/M phase after 24 hrs by propidium iodide/Annexin V staining based FACScan flow cytometry(reference value: 12.79%); assay type: functional
T47D [5] = assay: Induction of cell cycle arrest in human T47D cells assessed as increase in accumulation at pre G1 phase after 24 hrs by propidium iodide/Annexin V staining based FACScan flow cytometry(reference value: 2.61%); assay type: functional
T47D [6] = assay: Induction of apoptosis in human T47D cells assessed as total apoptotic cells after 24 hrs by Annexin V-FITC/propidium iodide staining based flow cytometric analysis (reference value: 2.61 %); assay type: functional
T47D [7] = assay: Induction of apoptosis in human T47D cells assessed as early apoptotic cells after 24 hrs by Annexin V-FITC/propidium iodide staining based flow cytometric analysis (reference value: 0.66 %); assay type: functional
T47D [8] = assay: Induction of apoptosis in human T47D cells assessed as late apoptotic cells after 24 hrs by Annexin V-FITC/propidium iodide staining based flow cytometric analysis (reference value: 0.21 %); assay type: functional
T47D [9] = assay: Induction of apoptosis in human T47D cells assessed as necrotic cells after 24 hrs by Annexin V-FITC/propidium iodide staining based flow cytometric analysis (reference value: 1.74%); assay type: functional

| SMILES | inhibition of growth at 10 µM (RPMI-8226) [%] | inhibition of growth at 10 µM (NCI-H460) [%] | inhibition of growth at 10 µM (NCI-H522) [%] | inhibition of growth at 10 µM (HCC 2998) [%] | inhibition of growth at 10 µM (HCT-15) [%] | inhibition of growth at 10 µM (SF-539) [%] | inhibition of growth at 10 µM (LOX IMVI) [%] | inhibition of growth at 10 µM (M14) [%] | inhibition of growth at 10 µM (UACC-257) [%] | inhibition of growth at 10 µM (NCI/ADR-RES) [%] | inhibition of growth at 10 µM (SK-OV-3) [%] | inhibition of growth at 10 µM (A498) [%] | inhibition of growth at 10 µM (CAKI-1) [%] | inhibition of growth at 10 µM (BT-549) [%] | IC50 (T47D [1]) [µM] | inhibition of growth at 10 µM (HOP-62) [%] | further results |
| --- | --- | --- | --- | --- | --- | --- | --- | --- | --- | --- | --- | --- | --- | --- | --- | --- | --- |
| O=C(CN1CCN(c2cc(=O)[nH]c3ccc(F)cc23)CC1)Nc1nc(-c2ccc(Cl)cc2)cs1 | 38.3 | 18.1 | 25.9 | 30.9 | 34.9 | 30.5 | 21.8 | 30.6 | 31.3 | 41.9 | 11.9 | 60.5 | 55.5 | 27.5 | 2.73 |  |  |
| O=C(CN1CCN(c2cc(=O)n(-c3ccccc3)c3ccccc23)CC1)Nc1nc(-c2ccc(Cl)cc2)cs1 | 63.3 | 45.2 | 43.7 |  | 60.3 | 23.9 | 41.6 | 50.2 | 72 | 45.1 | 28.6 | 59.2 | 50.4 | 53.5 | 30.2 | 34.2 | IC50 (MCF10): 64.6 µM; Activity (T47D [2]): 45.69%; Activity (T47D [3]): 49.36%; Activity (T47D [4]): 4.95%; Activity (T47D [5]): 25.12%; Activity (T47D [6]): 25.12%; Activity (T47D [7]): 4.06%; Activity (T47D [8]): 11.21%; Activity (T47D [9]): 9.85% |
| Cc1ccc(-c2csc(NC(=O)CN3CCN(c4cc(=O)[nH]c5ccc(F)cc45)CC3)n2)cc1 | 51.1 | 21.4 | 22.3 | 34.1 | 37.1 | 32.7 | 23.9 | 27.5 | 37.5 | 38.4 | 11 | 56.6 | 52.6 | 21.5 | 8.41 |  |  |
| O=C(CN1CCN(c2cc(=O)n(-c3ccccc3)c3ccccc23)CC1)Nc1nc(-c2ccccc2)cs1 | 53.8 | 67.8 | 33.5 | 18.2 | 74.8 | 22.9 | 50.5 | 26.6 | 51.5 | 37.3 | 29.2 | 33.8 | 38.6 | 33 | 10.3 | 33.5 |  |
